{"source": "ChEMBL document CHEMBL1681679", "about": "“Investigation of a novel molecular descriptor for the lead optimization of 4-aminoquinazolines as vascular endothelial growth factor receptor-2 inhibitors: application for quantitative structure-activity relationship analysis in lead optimization” (Bioorg Med Chem Lett, 2011)"}
{"biological_target": "T1, Vascular endothelial growth factor receptor 2 (Homo sapiens, UniProt P35968)", "T1 sequence (P35968 whole entry)": "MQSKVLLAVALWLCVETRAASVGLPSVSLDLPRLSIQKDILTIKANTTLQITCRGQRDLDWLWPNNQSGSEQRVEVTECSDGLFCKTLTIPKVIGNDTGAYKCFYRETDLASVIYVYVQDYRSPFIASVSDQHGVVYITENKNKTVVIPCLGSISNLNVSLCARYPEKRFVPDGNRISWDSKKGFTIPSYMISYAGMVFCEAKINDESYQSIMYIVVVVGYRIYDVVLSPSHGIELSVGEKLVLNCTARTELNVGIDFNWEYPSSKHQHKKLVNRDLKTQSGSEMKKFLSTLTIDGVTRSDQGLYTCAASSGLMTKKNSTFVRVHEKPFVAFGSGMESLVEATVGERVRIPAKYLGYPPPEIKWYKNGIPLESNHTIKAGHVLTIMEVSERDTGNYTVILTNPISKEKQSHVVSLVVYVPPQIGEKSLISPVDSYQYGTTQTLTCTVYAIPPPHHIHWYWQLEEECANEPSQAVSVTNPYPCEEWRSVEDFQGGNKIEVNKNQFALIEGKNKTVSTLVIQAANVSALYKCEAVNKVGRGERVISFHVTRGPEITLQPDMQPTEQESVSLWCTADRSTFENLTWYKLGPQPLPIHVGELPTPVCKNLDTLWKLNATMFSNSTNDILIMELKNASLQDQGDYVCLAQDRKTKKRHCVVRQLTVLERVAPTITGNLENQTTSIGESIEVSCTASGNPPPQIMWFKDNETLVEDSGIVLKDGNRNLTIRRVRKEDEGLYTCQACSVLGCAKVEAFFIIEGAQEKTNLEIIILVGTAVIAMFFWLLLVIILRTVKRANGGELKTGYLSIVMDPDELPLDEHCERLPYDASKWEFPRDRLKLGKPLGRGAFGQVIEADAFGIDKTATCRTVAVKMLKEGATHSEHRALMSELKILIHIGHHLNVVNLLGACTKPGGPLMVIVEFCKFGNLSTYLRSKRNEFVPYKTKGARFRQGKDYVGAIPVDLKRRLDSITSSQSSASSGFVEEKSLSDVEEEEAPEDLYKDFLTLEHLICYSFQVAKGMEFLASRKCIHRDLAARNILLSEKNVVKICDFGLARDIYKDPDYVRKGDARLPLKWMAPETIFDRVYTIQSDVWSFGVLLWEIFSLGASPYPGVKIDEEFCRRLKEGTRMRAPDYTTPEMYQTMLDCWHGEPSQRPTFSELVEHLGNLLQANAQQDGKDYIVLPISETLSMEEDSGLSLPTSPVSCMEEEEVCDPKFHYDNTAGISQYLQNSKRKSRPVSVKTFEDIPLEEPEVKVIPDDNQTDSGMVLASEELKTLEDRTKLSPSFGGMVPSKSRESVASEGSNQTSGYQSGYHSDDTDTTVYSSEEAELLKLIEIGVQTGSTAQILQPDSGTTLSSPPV", "assay": "Inhibition of human recombinant His-tagged VEGFR2 assessed as […] absorption by ELISA assay in presence of 20 uM ATP", "conditions": "not given", "units": {"IC50": "nM"}}
{"smiles": "Cc1cc(F)c(Nc2ncnc3cc(OCc4ccccc4)ccc23)cc1O", "IC50": 2}
{"biological_target": "T1, Vascular endothelial growth factor receptor 2", "conditions": "25 uM", "units": {"inhibition": "%"}}
{"smiles": "COc1ccc(-c2cnc3c(-c4ccsc4)cnn3c2)cc1", "inhibition": 46}
{"biological_target": "T1, Vascular endothelial growth factor receptor 2", "assay": "Inhibition of human recombinant His-tagged VEGFR2 assessed as […] absorption at 10 uM by ELISA assay in presence of 20 uM ATP", "conditions": "not given", "in_short": "(§1)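 Human N-terminal His6-tagged recombinant VEGFR2 kinase domain (aa790-end), 100 ng per well, with 20 μM ATP and 1.5 μM substrate peptide (final), in streptavidin-coated wells. Kinase buffer contains up to 1% DMSO. Read-out is ELISA absorbance at 450 nm. Each run includes blank, control, DMSO control and standard. Value is average percent inhibition at the stated final compound concentration, replicates assayed on separate days.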", "units": {"inhibition": "%"}}
{"smiles": "COc1cc2ncnc(OC(C)C)c2cc1OC", "inhibition": 2}
{"smiles": "COc1cc2ncnc(Nc3ccc(Cl)cc3)c2cc1OC", "inhibition": 4}
{"smiles": "COc1cc2ncnc(NC(C)C)c2cc1OC", "inhibition": 13}
{"smiles": "COc1cc2ncnc(Nc3ccccc3)c2cc1OC", "inhibition": 19}
{"smiles": "COc1cc2ncnc(NC3CCCCC3)c2cc1OC", "inhibition": 17}
{"smiles": "COc1cc2ncnc(Nc3ccc(F)cc3)c2cc1OC", "inhibition": 6}
{"smiles": "CCOc1ncnc2cc(OC)c(OC)cc12", "inhibition": 0}
{"smiles": "COc1cc2ncnc(Nc3ccc(C)c(Cl)c3)c2cc1OC", "inhibition": 9}
{"smiles": "COc1cc2ncnc(Nc3ccc(F)c(F)c3)c2cc1OC", "inhibition": 5}
{"smiles": "COc1cc2ncnc(Nc3ccc(C)c(F)c3)c2cc1OC", "inhibition": 66}
{"biological_target": "T1, Vascular endothelial growth factor receptor 2", "assay": "Inhibition of human recombinant His-tagged VEGFR2 assessed as […] absorption at 20 uM by ELISA assay in presence of 20 uM ATP", "conditions": "not given", "in_short": "as §1", "units": {"inhibition": "%"}}
{"smiles": "Cc1cc(F)c(Nc2ncnc3cc(OCc4ccccc4)ccc23)cc1O", "inhibition": 37}
